In one assay the test system is MCF7. Put plainly: Cytotoxicity against human MCF7 cells after 48 hrs by CellTiterGlo luminescent assay. Type of assay: functional, cell-based. To be noted: MCF7, 48 h. In a few lines:
(§1)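 Cells (5000-15 000 per well) were plated and left to adhere for 24 h in standard growth medium under ATCC-recommended conditions. The medium was then replaced and the compound added across varying doses, with DMSO in the final medium. Viability was read by ATP-dependent CellTiter-Glo luminescence, and IC50 values were derived from the dose series.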

In a further assay the test system is MDA-MB-468. In words: Cytotoxicity against human MDA-MB-468 cells after 48 hrs by CellTiterGlo luminescent assay. Type of assay: functional, cell-based. To be noted: MDA-MB-468, 48 h. Summed up: as §1
(In general: In ATP-based viability assays light output follows the ATP content of the culture.)

Another assay concerns T47D. Put plainly: Cytotoxicity against human T47D cells after 48 hrs by CellTiterGlo luminescent assay. Type of assay: functional, cell-based. In a few lines:
as §1

The next assay concerns MDA-MB-453. Put plainly: Cytotoxicity against human MDA-MB-453 cells after 48 hrs by CellTiterGlo luminescent assay. The conditions noted are these: MDA-MB-453, 48 h. Type of assay: functional, cell-based. In a few lines: as §1
The next assay deals with MDA-MB-231. In words: Cytotoxicity against human MDA-MB-231 cells after 48 hrs by CellTiterGlo luminescent assay. Type of assay: functional, cell-based. The conditions noted are these: MDA-MB-231, 48 h. In a few lines:
as §1

Assay [1] can be described thus: Cytotoxicity against human Hs 578T cells after 48 hrs by CellTiterGlo luminescent assay. The class given is functional, cell-based. In a few lines: as §1
A further assay relates to COLO 205. In words: Cytotoxicity against human COLO205 cells after 48 hrs by CellTiterGlo luminescent assay. The class given is functional, cell-based. To be noted: COLO 205, 48 h. In a few lines: as §1
The next assay has as its system HCT-116. In words: Cytotoxicity against human HCT116 cells after 48 hrs by CellTiterGlo luminescent assay. Type of assay: functional, cell-based. The conditions noted are these: HCT-116, 48 h. Summed up:
as §1

Another assay relates to SW48. Put plainly: Cytotoxicity against human SW48 cells after 48 hrs by CellTiterGlo luminescent assay. The class given is functional, cell-based. The conditions noted are these: SW48, 48 h. Summed up: as §1
In the next assay the test system is RKO. In words: Cytotoxicity against human RKO cells after 48 hrs by CellTiterGlo luminescent assay. Type of assay: functional, cell-based. In a few lines:
as §1

A further assay has as its system A549. Put plainly: Cytotoxicity against human A549 cells after 48 hrs by CellTiterGlo luminescent assay. The class given is functional, cell-based. The conditions noted are these: A549, 48 h. Summed up: as §1
The next assay deals with A-427. Put plainly: Cytotoxicity against human A427 cells after 48 hrs by CellTiterGlo luminescent assay. Type of assay: functional, cell-based. To be noted: A-427, 48 h. In a few lines: as §1
Another assay has as its system HepG2. In words: Cytotoxicity against human HepG2 cells after 48 hrs by CellTiterGlo luminescent assay. To be noted: HepG2, 48 h. The class given is functional, cell-based. In a few lines:
as §1

Another assay concerns Huh-7. In words: Cytotoxicity against human HuH7 cells after 48 hrs by CellTiterGlo luminescent assay. The class given is functional, cell-based. To be noted: Huh-7, 48 h. In a few lines: as §1
The nature of assay [2]: Cytotoxicity against human Hep3B cells after 48 hrs by CellTiterGlo luminescent assay. The class given is functional, cell-based, Hep 3B2. In a few lines: as §1
A short description of assay [3]: Cytotoxicity against human NHF177 cells after 48 hrs by CellTiterGlo luminescent assay. Type of assay: cell-based. The conditions noted are these: NHF177, 48 h. Summed up: as §1
The test system of another assay is HUVEC. Put plainly: Cytotoxicity against human HUVEC cells after 48 hrs by CellTiterGlo luminescent assay. The class given is cell-based. In a few lines:
as §1

The test system of a further assay is SK-MEL-28. Put plainly: Cytotoxicity against human SK-MEL-28 cells after 48 hrs by CellTiterGlo luminescent assay. Type of assay: functional, cell-based. The conditions noted are these: SK-MEL-28, 48 h. In a few lines: as §1
Another assay has as its system SK-MEL-5. In words: Cytotoxicity against human SK-MEL-5 cells after 48 hrs by CellTiterGlo luminescent assay. Type of assay: functional, cell-based. To be noted: SK-MEL-5, 48 h. Summed up:
as §1

In the next assay the test system is UACC-62. Put plainly: Cytotoxicity against human UACC62 cells after 48 hrs by CellTiterGlo luminescent assay. The class given is functional, cell-based. The conditions noted are these: UACC-62, 48 h. Summed up:
as §1

The test system of another assay is SK-MEL-2. In words: Cytotoxicity against human SK-MEL-2 cells after 48 hrs by CellTiterGlo luminescent assay. Type of assay: functional, cell-based. To be noted: SK-MEL-2, 48 h. In a few lines:
as §1

A further assay has as its system OVCAR-3. Put plainly: Cytotoxicity against human OVCAR3 cells after 48 hrs by CellTiterGlo luminescent assay. Type of assay: functional, cell-based. To be noted: OVCAR-3, 48 h. In a few lines:
as §1

Assay [4] in a line: Cytotoxicity against rat IEC-6 cells after 48 hrs by CellTiterGlo luminescent assay. Type of assay: cell-based. To be noted: IEC-6, 48 h. In a few lines:
as §1

pIC50: −log10 of the molar value.

As to `CC1=C(CO)C(=O)O[C@@H]([C@@H](CO)[C@H]2CC[C@H]3[C@@H]4CC=C5CC=CC(=O)[C@]5(C)[C@H]4C[C@@H](O)[C@]23C)C1`, the figures for the pIC50 with MCF7, with MDA-MB-468 and in the assay with T47D were 6.06, 6.12 and 6.00, respectively.

As to `CC1=C(CO[C@@H]2O[C@H](CO)[C@@H](O)[C@H](O)[C@H]2O)C(=O)O[C@@H]([C@@H](CO)[C@H]2CC[C@H]3[C@@H]4CC=C5CC=CC(=O)[C@]5(C)[C@H]4C[C@@H](O)[C@]23C)C1` [DINOXIN B], the pIC50 (in general, the IC50 on a negative log10 scale, so that one unit is a factor of ten) is 5.52 with MDA-MB-453; 6.00 in the assay with MDA-MB-231; 6.21 in the assay with MCF7; 6.24 with MDA-MB-468; 6.36 in assay [1]; 6.66 in the assay on T47D. In addition, the pIC50 is 5.66 with COLO 205; 6.00 with HCT-116; 6.24 with SW48; 6.44 in the assay on RKO; 5.47 with A549; 6.06 in the assay on A-427. Moreover, the pIC50 is 5.82 in the assay with HepG2; 5.82 with Huh-7; 6.17 in [2]; 5.91 in assay [3]; 6.13 with HUVEC; 5.64 in the assay with SK-MEL-28. Besides, the pIC50 in the assay on SK-MEL-5 is 5.85; in the assay with UACC-62, 6.30; in the assay with SK-MEL-2, 6.44; in the assay on OVCAR-3, 5.49; in [4], 5.48.

These data come from ChEMBL document CHEMBL1687883, “Dinoxin B, a withanolide from Datura inoxia leaves with specific cytotoxic activities” (J Nat Prod, 2011).
